Test system: U2OS
Experiment: Multiplex assay against U2OS
Format: toxicity, cell-based
Conditions: human
Outline: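 With compound added, live cells were imaged on a CQ1 microscope at 37°C and 5% CO2; staining with Hoechst33342, BioTracker Green Microtubule Cytoskeleton Dye, MitoTracker Red and Annexin V Alexa Fluor 680 had been done at seeding. The CellPathfinder machine-learning gating scheme split cells into Hoechst high-intensity objects or normal cells, normal cells into healthy, pyknosed or fragmented nuclei, and pyknosed cells into mitotic or apoptotic. The tubulin, mitochondrial-mass and membrane-permeability phenotypes are per cents of healthy-nucleus cells.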

[1] = 12 h, 1 µM, compound concentration 1 uM, replicate 1
[2] = 12 h, 1 µM, compound concentration 1 uM, replicate 2
[3] = 12 h, 10 µM, compound concentration 10 uM, replicate 1
[4] = 12 h, 10 µM, compound concentration 10 uM, replicate 2
[5] = 24 h, 1 µM, compound concentration 1 uM, replicate 1
[6] = 24 h, 1 µM, compound concentration 1 uM, replicate 2
[7] = 24 h, 10 µM, compound concentration 10 uM, replicate 1
[8] = 24 h, 10 µM, compound concentration 10 uM, replicate 2
[9] = 48 h, 1 µM, compound concentration 1 uM, replicate 1
[10] = 48 h, 1 µM, compound concentration 1 uM, replicate 2
[11] = 48 h, 10 µM, compound concentration 10 uM, replicate 1
[12] = 48 h, 10 µM, compound concentration 10 uM, replicate 2

N#Cc1c(Oc2cccc(OS(=O)(=O)CCCC(F)(F)F)c2)cccc1C(F)(F)F
Population Apoptotic (%) [1]: 77% | Population Fragmented Nuclei (%) [1]: 27% | Population Healthy Nuclei (%) [1]: 61% | Population Hoechst High Intensity Objects (%) [1]: 3% | Population Membrane Permeable-Phenotype (%) [1]: 4% | Population Mitochondria Different-Phenotype (%) [1]: 2% | Population Mitotic Cells (%) [1]: 22% | Population Normal (%) [1]: 96% | Population Pyknosed Nuclei (%) [1]: 10% | Population Tubulin-Different-Phenotype (%) [1]: 0% | Total Cell Count [1]: 220 | Population Apoptotic (%) [2]: 81% | Population Fragmented Nuclei (%) [2]: 12% | Population Healthy Nuclei (%) [2]: 76% | Population Hoechst High Intensity Objects (%) [2]: 0% | Population Membrane Permeable-Phenotype (%) [2]: 7% | Population Mitochondria Different-Phenotype (%) [2]: 7% | Population Mitotic Cells (%) [2]: 18% | Population Normal (%) [2]: 99% | Population Tubulin-Different-Phenotype (%) [2]: 8% | Total Cell Count [2]: 109 | Population Apoptotic (%) [3]: 78% | Population Fragmented Nuclei (%) [3]: 27% | Population Healthy Nuclei (%) [3]: 63% | Population Hoechst High Intensity Objects (%) [3]: 3% | Population Membrane Permeable-Phenotype (%) [3]: 11% | Population Mitochondria Different-Phenotype (%) [3]: 8% | Population Mitotic Cells (%) [3]: 21% | Population Normal (%) [3]: 96% | Population Pyknosed Nuclei (%) [3]: 8% | Population Tubulin-Different-Phenotype (%) [3]: 7% | Total Cell Count [3]: 222 | Population Apoptotic (%) [4]: 90% | Population Fragmented Nuclei (%) [4]: 14% | Population Healthy Nuclei (%) [4]: 75% | Population Hoechst High Intensity Objects (%) [4]: 0% | Population Membrane Permeable-Phenotype (%) [4]: 21% | Population Mitochondria Different-Phenotype (%) [4]: 4% | Population Mitotic Cells (%) [4]: 9% | Population Normal (%) [4]: 99% | Population Pyknosed Nuclei (%) [4]: 9% | Total Cell Count [4]: 112 | Population Apoptotic (%) [5]: 75% | Population Fragmented Nuclei (%) [5]: 25% | Population Healthy Nuclei (%) [5]: 61% | Population Hoechst High Intensity Objects (%) [5]: 2% | Population Membrane Permeable-Phenotype (%) [5]: 4% | Population Mitochondria Different-Phenotype (%) [5]: 2% | Population Mitotic Cells (%) [5]: 24% | Population Normal (%) [5]: 97% | Population Pyknosed Nuclei (%) [5]: 12% | Population Tubulin-Different-Phenotype (%) [5]: 3% | Total Cell Count [5]: 263 | Population Apoptotic (%) [6]: 90% | Population Fragmented Nuclei (%) [6]: 12% | Population Healthy Nuclei (%) [6]: 79% | Population Hoechst High Intensity Objects (%) [6]: 1% | Population Membrane Permeable-Phenotype (%) [6]: 11% | Population Mitochondria Different-Phenotype (%) [6]: 3% | Population Mitotic Cells (%) [6]: 10% | Population Normal (%) [6]: 98% | Population Pyknosed Nuclei (%) [6]: 7% | Population Tubulin-Different-Phenotype (%) [6]: 7% | Total Cell Count [6]: 130 | Population Apoptotic (%) [7]: 66% | Population Fragmented Nuclei (%) [7]: 26% | Population Healthy Nuclei (%) [7]: 66% | Population Hoechst High Intensity Objects (%) [7]: 6% | Population Membrane Permeable-Phenotype (%) [7]: 10% | Population Mitochondria Different-Phenotype (%) [7]: 8% | Population Mitotic Cells (%) [7]: 33% | Population Normal (%) [7]: 93% | Population Pyknosed Nuclei (%) [7]: 7% | Population Tubulin-Different-Phenotype (%) [7]: 5% | Total Cell Count [7]: 252 | Population Fragmented Nuclei (%) [8]: 9% | Population Healthy Nuclei (%) [8]: 83% | Population Hoechst High Intensity Objects (%) [8]: 3% | Population Membrane Permeable-Phenotype (%) [8]: 11% | Population Mitochondria Different-Phenotype (%) [8]: 0% | Population Normal (%) [8]: 96% | Population Tubulin-Different-Phenotype (%) [8]: 7% | Total Cell Count [8]: 130 | Population Apoptotic (%) [9]: 87% | Population Fragmented Nuclei (%) [9]: 17% | Population Healthy Nuclei (%) [9]: 70% | Population Hoechst High Intensity Objects (%) [9]: 3% | Population Membrane Permeable-Phenotype (%) [9]: 4% | Population Mitochondria Different-Phenotype (%) [9]: 0% | Population Mitotic Cells (%) [9]: 12% | Population Normal (%) [9]: 96% | Population Pyknosed Nuclei (%) [9]: 11% | Population Tubulin-Different-Phenotype (%) [9]: 3% | Total Cell Count [9]: 361 | Population Apoptotic (%) [10]: 100% | Population Fragmented Nuclei (%) [10]: 16% | Population Healthy Nuclei (%) [10]: 73% | Population Hoechst High Intensity Objects (%) [10]: 2% | Population Membrane Permeable-Phenotype (%) [10]: 9% | Population Mitochondria Different-Phenotype (%) [10]: 4% | Population Mitotic Cells (%) [10]: 0% | Population Normal (%) [10]: 97% | Population Pyknosed Nuclei (%) [10]: 9% | Population Tubulin-Different-Phenotype (%) [10]: 7% | Total Cell Count [10]: 195 | Population Apoptotic (%) [11]: 91% | Population Fragmented Nuclei (%) [11]: 23% | Population Healthy Nuclei (%) [11]: 64% | Population Hoechst High Intensity Objects (%) [11]: 4% | Population Membrane Permeable-Phenotype (%) [11]: 10% | Population Mitochondria Different-Phenotype (%) [11]: 6% | Population Mitotic Cells (%) [11]: 8% | Population Normal (%) [11]: 95% | Population Pyknosed Nuclei (%) [11]: 11% | Population Tubulin-Different-Phenotype (%) [11]: 6% | Total Cell Count [11]: 328 | Population Apoptotic (%) [12]: 100% | Population Fragmented Nuclei (%) [12]: 11% | Population Healthy Nuclei (%) [12]: 77% | Population Hoechst High Intensity Objects (%) [12]: 3% | Population Membrane Permeable-Phenotype (%) [12]: 13% | Population Mitochondria Different-Phenotype (%) [12]: 4% | Population Mitotic Cells (%) [12]: 0% | Population Normal (%) [12]: 96% | Population Pyknosed Nuclei (%) [12]: 10% | Population Tubulin-Different-Phenotype (%) [12]: 7% | Total Cell Count [12]: 184

Source: ChEMBL document CHEMBL5058577, “EUbOPEN Chemogenomics Library 2 (Multiplex)” (2022)
